Assay results collected from several papers.
PDPK1: 3-phosphoinositide-dependent protein kinase 1 (PDPK1, Homo sapiens, UniProt O15530)
PRSS1: Serine protease 1 (PRSS1, Homo sapiens, UniProt P07477)

CNC(=O)c1ccc(-c2cnn3ccc(C(=O)N(C)c4ccc(Cl)c(C(=O)O)c4)cc23)cc1 gave an IC50 of over 30 µM (PDPK1; enzyme activity, inhibitor).
C=CCc1ccc(OC)cc1 gave an EC50 of over 600 µM (OR8H1 (Homo sapiens, UniProt Q8NGG4); cAMP, agonist, luciferase).
The IC50 of CC[C@H](C)[C@H](NC(=O)[C@H](CO)NC(=O)CNC(=O)[C@@H](NC(=O)[C@@H](NC(=O)[C@@H](NC(=O)CN)[C@@H](C)O)C(C)C)[C@@H](C)O)C(=O)N[C@@H](CC(C)C)C(=O)N[C@H](C(=O)N1CCC[C@H]1C(=O)N[C@H](C(=O)N[C@@H](CC(=O)O)C(=O)N[C@@H](Cc1ccc(O)cc1)C(=O)NCC(=O)N[C@H]1CSSC[C@@H](C(=O)N[C@@H](CO)C(=O)N[C@H](C(=O)N[C@@H](C)C(=O)N[C@@H](CCSC)C(=O)N[C@@H](Cc2ccc(O)cc2)C(=O)NCC(=O)NCC(=O)N[C@H](C(=O)N[C@H](C(=O)N[C@@H](CC(=O)O)C(=O)N2CCC[C@H]2C(=O)N[C@H](C(=O)N[C@@H](CCCNC(=N)N)C(=O)N[C@@H](Cc2ccccc2)C(=O)N2CCC[C@H]2C(=O)N[C@@H](CC(N)=O)C(=O)N[C@@H](C)C(=O)N[C@@H](Cc2c[nH]c3ccccc23)C(=O)N[C@@H](CCCNC(=N)N)C(=O)N[C@@H](CCC(=O)O)C(=O)N[C@@H](CC(C)C)C(=O)O)[C@@H](C)CC)[C@@H](C)CC)C(C)C)C(C)C)NC(=O)[C@H](CC(C)C)NC(=O)[C@H](Cc2ccccc2)NC(=O)[C@@H]2CCCN2C(=O)[C@H](CC(N)=O)NC(=O)[C@H](Cc2ccccc2)NC1=O)[C@@H](C)CC)[C@@H](C)O is reported as over 100 µM (Chymotrypsinogen A (Bos taurus, UniProt P00766); enzyme activity, inhibitor, fluorescence).
With O=C(O)C(F)(F)C(F)(F)C(F)(F)C(F)(F)C(F)(F)C(F)(F)C(F)(F)F the IC50 was at least 50 µM (Aldo-keto reductase family 1 member C1 (AKR1C1, Homo sapiens, UniProt Q04828); enzyme activity, inhibitor).
CCC(C(=O)Nc1cc(NC2CCOCC2)ccc1C)n1cc(Br)cc2nc(SCc3ccc(F)cc3)nc1-2 (centres unmarked) has an IC50 of over 100 µM (PRSS1; enzyme activity, inhibitor).
With O=C(O)[C@H]1/C(=C/CO)O[C@@H]2CC(=O)N21 the IC50 was 249 µM (Carbapenem-hydrolyzing beta-lactamase KPC (KPC-2, Klebsiella pneumoniae, UniProt Q9F663); enzyme activity, inhibitor, absorbance; pH 7, with preincubation).
COC(=O)c1cc(N(C)C(=O)c2ccn3ncc(-c4ccc(C(=O)O)cc4)c3c2)ccc1Cl has an IC50 of over 30 µM (PDPK1; enzyme activity, inhibitor).
The IC50 of CCC(C(=O)Nc1cc(NC2CCNC2)ccc1C)n1cc(Br)cc2nc(SCc3ccc(F)cc3)nc1-2 (centres unmarked) is reported as over 100 µM (PRSS1; enzyme activity, inhibitor).
